hERG rescue: shields human hERG channel from block by proarrhythmic agents | Q12809 | CHO-hERG, FluxOR thallium flux, dofetilide IC70 present | activation (rescue from dofetilide block), less the hit threshold, % at 10 µM | 310,000 compounds, 0.51% hits | AID 1511;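 active = activation above the mean of controls blocked by dofetilide plus 5 SD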;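 also: thallium influx through hERG after potassium depolarization seen as dye fluorescence rise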
Kir21 inh: blocks the mouse Kir2.1 inward-rectifier potassium channel. AID 1672. HEK293-Kir2.1, FluxOR thallium flux fluorescence; stronger effect = lower value. P35561. 310,000 compounds, 0.85% hits. B-score at 10 µM;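 active = fluorescence ratio B-score at or below minus 3 SD of library scores, with starting-brightness B-score within 2 SD, cut at about -4.2 in these data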;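 also: channel flux triggered by added potassium and thallium sulfate stimulus; B-score of peak minus minimum fluorescence over baseline after thallium stimulus; more negative B-score means stronger Kir2.1 block with less thallium influx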
KCNK9 block: inhibitors of human KCNK9 two-pore domain potassium channel; Q9NPC2; HEK293 KCNK9, FluxOR thallium flux fluorescence; stronger effect = lower value; B-score at 10 µM; 310,000 compounds, 1.2% hits; AID 488922;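 active = ratio B-score over 3 SD below the library mean, with starting fluorescence within 5 SD of its mean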;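 also: negative B-score means less thallium flux so channel inhibition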
KCNQ1 pot: potentiators or activators of human KCNQ1 potassium channel | CHO-K1 KCNQ1, thallium flux FluxOR fluorescence; stronger effect = higher value | 310,000 compounds, 0.35% hits | B-score at 10 µM | AID 2648 | P51787;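 active = fluorescence ratio B-score, a plate-corrected score, at least three library SD, with initial intensity B-score within 5 SD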
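Assay system: CHO-K1 cells stably expressing KCNQ1; Medium: assay buffer with matched DMSO; Also added: K+/Tl+ depolarizing stimulus; Dosing: single dose; Timing: dye 90 min, compound 20 min, room temperature; Measured by: kinetic FluxOR thallium fluorescence, 10-s 1-Hz baseline, 110-s post-stimulus read; Read-out: peak-minus-minimum fluorescence over initial fluorescence, negative-control normalized, B-scored.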
KCNQ1 inh: inhibitors of human KCNQ1 potassium channel; B-score at 10 µM; P51787; 310,000 compounds, 1.3% hits; CHO-K1 KCNQ1, FluxOR thallium flux fluorescence; stronger effect = higher value;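 active = compounds whose thallium flux B-score, printed positive for inhibition, exceeds three library SD while starting fluorescence stays within three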;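 also: channel opened by potassium depolarization with thallium stimulus after 20 min compound exposure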
KCNK3 block: human KCNK3 channel inhibition, primary screen. B-score at 10 µM. O14649. 340,000 compounds, 0.84% hits. CHO-KCNK3 thallium flux, FluxOR fluorescence; stronger effect = lower value;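 active = B-score under library mean minus 4 SD, starting fluorescence ratio at most library mean plus 5 SD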;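 also: more negative B-score means stronger inhibition of thallium flux through KCNK3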
KCNQ1 block val: confirmation of human KCNQ1 potassium channel inhibitors; shares compounds with KCNQ1 inh; KCNQ1 cell line, FluxOR thallium flux fluorescence; inhibition, % at 10 µM; 1,600 compounds, 93% hits; AID 588353;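 active = primary screen active, with duplicate mean exceeding buffer control mean plus 3 SD of buffer wells, cut at about 28% in these data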;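 also: 0% = buffer control ratio and 100% = XE991 inhibitor control ratio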
CHO Tl flux: counter-screen for KCNQ1 inhibitors: effect in parental CHO cells; shares compounds with KCNQ1 inh; parental CHO-K1, FluxOR thallium flux fluorescence ratio; stronger effect = lower value; zero means no signal rise above baseline; fluorescence ratio (Tl flux) at 10 µM; 1,600 compounds, 21% hits;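 active = mean of duplicate thallium-flux fluorescence ratios in parental host cells more than 5 SD below the buffer control mean, cut at about 0.38 in these data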;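 also: ratio is peak minus minimum fluorescence divided by baseline fluorescence; actives read low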
KCNQ1 APC inh: confirmation of human KCNQ1 potassium channel inhibitors by electrophysiology | shares compounds with KCNQ1 inh | KCNQ1-CHO cells, automated patch clamp current | calls only at 10 µM | 490 compounds, 20% hits;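 active = KCNQ1 current drop exceeding 3 SD of negative control wells, seen in both duplicate runs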;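 also: steady state current during a 2 s step from -80 to +40 mV; negative values mean current inhibition and positive values mean potentiation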
KCNQ2 spec: selectivity of KCNQ1 inhibitors: inhibition of rat KCNQ2 channel | shares compounds with KCNQ1 inh | AID 651746 | KCNQ2 cells, FluxOR thallium flux fluorescence | 1,600 compounds, 71% hits | inhibition, % at 10 µM;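 active = mean percent inhibition of the KCNQ2 thallium signal more than 5 SD above the buffer-only control wells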;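 also: KCNQ2 expressed in CHO cells; 0% = buffer control wells and 100% = XE-991 inhibitor control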
KCNQ1-KCNE1 inh: selectivity of KCNQ1 inhibitors: inhibition of human KCNQ1/KCNE1 channel | shares compounds with KCNQ1 inh | KCNQ1/KCNE1 cells, FluxOR thallium flux fluorescence | inhibition, % at 10 µM | 1,600 compounds, 77% hits | AID 652147;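 active = mean percent inhibition of duplicate wells above the buffer-only control mean plus 3 SD of those controls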;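 also: 0% = buffer only wells and 100% = XE-991 inhibitor control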
Target sequence (P51787 whole entry, looked up): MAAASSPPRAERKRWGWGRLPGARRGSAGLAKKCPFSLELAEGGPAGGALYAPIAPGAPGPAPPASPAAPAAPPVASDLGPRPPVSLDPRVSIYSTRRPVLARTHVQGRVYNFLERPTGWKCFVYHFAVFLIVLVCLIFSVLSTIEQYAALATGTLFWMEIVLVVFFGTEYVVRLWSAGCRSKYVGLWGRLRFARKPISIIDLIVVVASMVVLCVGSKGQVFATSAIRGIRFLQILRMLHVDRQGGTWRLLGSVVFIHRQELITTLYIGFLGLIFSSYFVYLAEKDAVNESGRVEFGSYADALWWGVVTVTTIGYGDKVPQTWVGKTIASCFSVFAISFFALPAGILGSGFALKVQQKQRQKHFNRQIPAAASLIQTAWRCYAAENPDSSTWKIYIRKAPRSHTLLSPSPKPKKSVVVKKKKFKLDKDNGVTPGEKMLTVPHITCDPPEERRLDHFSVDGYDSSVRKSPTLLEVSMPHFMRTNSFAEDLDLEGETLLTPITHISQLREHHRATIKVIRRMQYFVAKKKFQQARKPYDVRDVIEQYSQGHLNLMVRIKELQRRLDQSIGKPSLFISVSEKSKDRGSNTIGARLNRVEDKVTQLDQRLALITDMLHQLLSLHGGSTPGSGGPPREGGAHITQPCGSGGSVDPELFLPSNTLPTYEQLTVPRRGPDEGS
The depositor's hits bear a star; i = inactive; · = no result shown; + = active, no number. This is a sample that favours compounds with a hit; in the whole collection about 3.8% have one here.

SMILES	hERG rescue	Kir21 inh	KCNK9 block	KCNQ1 pot	KCNQ1 inh	KCNK3 block	KCNQ1 block val	CHO Tl flux	KCNQ1 APC inh	KCNQ2 spec	KCNQ1-KCNE1 inh
CC(C)(CNC(=O)c1cccc(S(=O)(=O)NCc2ccccc2)c1)N1CCOCC1	-6	0.89	i	i	i	i	·	·	·	·	·
Nc1nc(Cl)cc(N2CCC(c3cc(-c4ccc(Cl)cc4Cl)n[nH]3)CC2)n1	-15	-0.45	i	i	6*	i	136*	0.37*	·	113%*	174%*
Cc1[nH]n(-c2ccccc2)c(=O)c1N=Nc1ccc(C(=O)O)cc1	-1	-0.21	i	i	i	i	·	·	·	·	·
COc1ccc(-c2csc3ncnc(N4CCN(c5ccccc5Cl)CC4)c23)cc1	-11	0.06	i	i	9*	i	105*	0.38*	·	96%*	90%*
COC(=O)c1cccc(NC(=O)Nc2ccc(Cl)cc2)c1	-8	0.5	i	i	7*	i	44*	0.55	·	i	i
O=C(Nc1cccc(F)c1)N(Cc1ccc(Cl)cc1)CC(O)C(F)(F)F (stereo unspecified)	-12	0.07	i	i	8*	i	72*	0.51	·	i	56%*
CNc1ccc2c3c(cccc13)C(=O)N(C)C2=O	-49	-17	i	i	32*	i	+	0.003*	·	i	i
CCOC(=O)CC(=O)CSc1nc2cc(C)ccc2cc1C	-8	-0.26	i	i	i	i	·	·	·	·	·
Cc1ccc(OCC(O)Cn2c(=N)n(Cc3ccccc3)c3ccccc32)cc1 (stereo unspecified)	-28	-6*	i	i	8*	i	78*	0.41	·	93%*	36%*
Cc1cc(C)cc(NC(=S)NCCSc2ccc(Cl)cc2)c1	-12	-1.1	i	i	10*	i	110*	0.43	i	108%*	112%*
CC[C@@H]1C=C(C(=O)O)[C@H](c2ccc3c(c2)OCO3)N1S(=O)(=O)c1ccc(C)cc1	·	·	·	·	·	i	·	·	·	·	·
Cc1sc2c(c1C)CN(CCN1CCOCC1)CN2C(=O)c1ccccc1	-8	-0.68	i	i	6*	i	0	0.47	·	i	37%*
Cc1noc(-c2ccccc2)c1NC(=O)Nc1ccccc1	-7	-0.55	i	i	i	i	·	·	·	·	·
CCc1noc(C)c1C(=O)N1CCOCC1	-11	-0.29	i	i	i	i	·	·	·	·	·
COc1ccc(Nc2nc(-c3ccccc3)nc3ccccc23)c(OC)c1	-8	-0.02	i	i	11*	i	+	0.41	i	108%*	i
O=C(CNC(=O)c1ccccc1Cl)OCC(=O)N1CCc2ccccc21	-2	-0.93	i	i	i	i	·	·	·	·	·
COc1ccc(-c2cc(-c3ccccc3)nc(Cl)n2)cc1OC	-6	1	i	i	8*	i	131*	0.45	i	128%*	166%*
CC(=O)c1cccc(NC(=O)N2CCCC2C(=O)NCc2ccc3c(c2)OCO3)c1 (stereo unspecified)	-7	-1.3	i	i	7*	i	0	0.48	·	i	i
COc1ccc(F)cc1CN1CCN(c2ncnc3scc(-c4ccccc4)c23)CC1	-10	-1.3	i	i	7*	i	117*	0.41	i	114%*	153%*
CCOc1ccc(/C=C2\SC(=S)N(CCC(=O)Nc3ccccc3C(=O)O)C2=O)cc1	-11	0.84	i	i	i	i	·	·	·	·	·
O=c1sc2ccccc2n1CCOc1ccccc1	-3	-1.6	i	i	i	i	·	·	·	·	·
NC(=O)COC(=O)c1ccc(C(=O)C(=O)c2ccccc2)cc1	-8	0.8	i	i	i	i	·	·	·	·	·
c1ccc(-c2noc(CSc3nnnn3C3CCCCC3)n2)cc1	-10	0.01	i	i	i	i	·	·	·	·	·
COc1ccc(CN2C(=O)c3cccnc3C2=O)cc1S(=O)(=O)N1CC(C)Oc2ccccc21 (stereo unspecified)	-7	0.61	i	i	i	i	·	·	·	·	·
COc1ccc(-c2ccc(SCC(=O)c3cccs3)nn2)cc1OC	-10	1.5	i	i	i	i	·	·	·	·	·
SMILES	hERG rescue	Kir21 inh	KCNK9 block	KCNQ1 pot	KCNQ1 inh	KCNK3 block	KCNQ1 block val	CHO Tl flux	KCNQ1 APC inh	KCNQ2 spec	KCNQ1-KCNE1 inh
COc1ccc(-c2nnc(CSc3nc4ccccc4c(=O)n3CC3CCCO3)o2)cc1OC (stereo unspecified)	-9	0.12	i	i	i	i	·	·	·	·	·
CC(C)OC(=O)CSc1nc2c(c(C3CC=CCC3)c1C#N)CCC2 (stereo unspecified)	-8	-1	i	i	10*	i	96*	0.38*	·	132%*	106%*
O=C(Nc1c(F)cc(F)cc1Br)c1cccnc1	-14	1.5	i	i	i	i	·	·	·	·	·
COc1ccc(N2CCc3c(C)nc4c(OC)cc(OC)cc4c32)cc1	-32	-4.7*	i	i	6*	-10*	0	0.51	·	i	i
CC(=O)O[C@H]1C(=O)[C@]2(C)[C@H]([C@H](OC(=O)c3ccccc3)[C@]3(O)C[C@H](OC(=O)[C@H](O)[C@@H](NC(=O)c4ccccc4)c4ccccc4)C(C)=C1C3(C)C)[C@]1(OC(C)=O)CO[C@@H]1C[C@@H]2O	-9	0.06	i	i	i	i	·	·	·	·	·
O=C(Nc1cccc(Cl)c1)Nc1cccc(Cl)c1	-8	0.3	i	i	i	i	·	·	·	·	·
COc1ccc(NC(=S)Nc2cccc(Cl)c2)cc1OC	-10	-1.5	i	i	13*	i	32*	0.41	·	i	i
CC(Oc1cccc(Cl)c1)C(=O)Nc1ccccc1N1CCCCC1 (stereo unspecified)	-11	3.3	-7.8*	i	9*	i	116*	0.47	i	84%*	138%*
CN(C)c1ccc(C(c2nnnn2C(C)(C)C)N2CCN(C(=O)c3ccco3)CC2)cc1 (stereo unspecified)	-14	2	i	i	i	i	·	·	·	·	·
COc1cccc(/C=N/NC(=O)CCc2c(C)n[nH]c2C)c1O	-12	1.6	i	i	i	i	·	·	·	·	·
